Assay results from ChEMBL document CHEMBL5107939, “Optimization of brain-penetrant picolinamide derived leucine-rich repeat kinase 2 (LRRK2) inhibitors” (RSC Med Chem, 2021).

How the values were obtained:
[1] = In vivo inhibition of LRRK2 in CD rat assessed as reduction in serine 935 phosphorylated LRRK2 in striatum at 3 mg/kg, po and measured after 2 hrs by MSD immunoassay; format: functional
Method in brief: (§1)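 Male CD rats (125-150 g) dosed orally with compound suspended in 10% Tween 80 (5 mL/kg) or vehicle, euthanized by CO2 2 h later; striatum dissected, frozen on dry ice; pSer935 LRRK2 measured by MSD immunoassay as pSer935/total LRRK2 ratio, mean ± S.E.M.; one-way ANOVA with Dunnett's post hoc test.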

[2] = target: Adenosine receptor A2a (Homo sapiens) (UniProt P29274); test: Inhibition of human adenosine A2A receptor at 10 uM by radioligand binding assay
Method in brief: (§2)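 Single-concentration radioligand binding screen (Eurofins Panlabs); IC50 by non-linear least-squares regression; Ki via Cheng-Prusoff from observed IC50, radioligand concentration and historical KD; Hill coefficient reported.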

[3] = Mutagenicity in Salmonella typhimurium TA1535 at 30 to 5000 ug in presence of S9 metabolic activation system for 48 hrs by ames test; format: toxicity, Salmonella enterica subsp. enterica serovar Typhimurium; settings: in vitro, dose 30-5000 µg
Method in brief: (§3)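 Plate incorporation Ames test with S9 from phenobarbital/beta-naphthoflavone-induced male Wistar Han rat liver; 30, 100, 300, 1000, 3000, 5000 µg/plate; triplicate minimal glucose agar plates with trace histidine; 48 h at 37 °C; positive if 2-fold revertant increase over vehicle with dose relation.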

[4] = Drug metabolism in human hepatocytes assessed as (R)-2-(1-(4-amino-5-(trifluoromethyl)pyridin-2-yl)pyrrolidin-3-yl)propan-2-ol metabolite formation compound at 0.3 uM and measured after 120 mins by LC-MS/MS analysis; format: ADME, cell-based, Hepatocyte; settings: 2 h
[5] = Oral bioavailability in Beagle dog and measured upto 24 hrs by LC-MS/MS analysis; format: ADME, organism-based, Canis lupus familiaris; settings: in vivo
[6] = Toxicity in CD rat assessed micronucleus induction in bone marrow at 50 to 100 mg/kg, po BID administered for 4 days; format: organism-based; settings: in vivo, 96 h, dose 50-100 mg/kg, time 4 day
[7] = target: T1, Adenosine receptor A1 (Homo sapiens) (UniProt P30542); test: Inhibition of human adenosine A1 receptor at 10 uM by radioligand binding assay; method in brief: as §2
T1 sequence (whole entry): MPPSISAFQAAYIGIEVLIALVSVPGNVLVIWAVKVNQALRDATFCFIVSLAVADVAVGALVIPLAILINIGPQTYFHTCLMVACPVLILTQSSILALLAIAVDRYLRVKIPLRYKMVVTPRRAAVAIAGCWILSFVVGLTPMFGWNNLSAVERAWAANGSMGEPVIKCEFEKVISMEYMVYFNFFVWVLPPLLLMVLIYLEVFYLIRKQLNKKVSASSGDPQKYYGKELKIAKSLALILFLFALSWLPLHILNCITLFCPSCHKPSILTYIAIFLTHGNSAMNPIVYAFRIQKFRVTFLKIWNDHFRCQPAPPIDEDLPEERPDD

Homo sapiens [8] = species on record: Homo sapiens; test: Selectivity of inhibition of human LRRK2 to human CLK2
Homo sapiens [9] = species on record: Homo sapiens; test: Selectivity ratio, ratio of IC50 for inhibition of CLK2 (unknown origin) to IC50 for inhibition of recombinant human GST20 tagged truncated LRRK2 G2019S mutant
[10] = Plasma clearance in po dosed Beagle dog and measured upto 24 hrs by LC-MS/MS analysis; format: ADME, organism-based, Canis lupus familiaris
[11] = MRT in po dosed CD rat measured after 120 mins by LC-MS/MS analysis; format: ADME, organism-based; settings: in vivo
[12] = Intrinsic clearance in po dosed CD rat measured after 120 mins by LC-MS/MS analysis; format: ADME, organism-based; settings: in vivo, 2 h
[13] = Mutagenicity in Salmonella typhimurium TA98 at 30 to 5000 ug in presence of S9 metabolic activation system for 48 hrs by ames test; format: toxicity, Salmonella enterica subsp. enterica serovar Typhimurium; settings: dose 30-5000 µg; method in brief: as §3
Cavia porcellus = species on record: Cavia porcellus; test: Inhibition of guinea pig adenosine transporter at 1 uM by radioligand binding assay; method in brief: as §2
[14] = Mutagenicity in Salmonella typhimurium TA100 at 30 to 5000 ug in presence of S9 metabolic activation system for 48 hrs by ames test; format: toxicity, Salmonella enterica subsp. enterica serovar Typhimurium; settings: dose 30-5000 µg; method in brief: as §3
[15] = Intrinsic clearance in po dosed Beagle dog and measured upto 24 hrs by LC-MS/MS analysis; format: ADME, organism-based, Canis lupus familiaris; settings: in vivo
[16] = target: Substance-P receptor (Homo sapiens) (UniProt P25103); test: Inhibition of human tachykinin NK1 receptor at 10 uM by radioligand binding assay; method in brief: as §2
[17] = target: T2, Leucine-rich repeat serine/threonine-protein kinase 2 (Homo sapiens, UniProt Q5S007, G2019S); test: Inhibition of recombinant human GST20 tagged truncated LRRK2 G2019S mutant assessed as substrate phosphorylation preincubated for 15 mins followed by substrate addition and measured after 90 mins using fluorescein-labeled LRRK2tide as substrate in presence of ATP by TR-FRET based Lanthascreen kinase activity assay
Method in brief: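 Enzyme 1.25 nM in 50 mM Tris pH 8.5, 10 mM MgCl2, 0.01% Brij-35, 1 mM EGTA, 2 mM DTT, 0.05 mM orthovanadate. Compound (top 9.99 µM in DMSO, ten-point serial dilution) preincubated 15 min at RT. […] Stopped with EDTA plus 2 nM Tb anti-pERM, 1 h RT. 520/495 nm ratio read. IC50 from 4-parameter logistic fit, mean of several runs.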

[18] = system: P-gp (rat Mdr1a) (Homo sapiens); test: Substrate activity at P-gp (unknown origin) expressed in LLC-PK1 cells transfected with rat Mdr1a assessed as apparent permeability at 0.1 uM incubated for 3 hrs by LC-MSMS analysis; format: ADME, cell-based
[19] = target: Dual specificity protein kinase CLK2 (Homo sapiens, UniProt P49760); test: Inhibition of CLK2 (unknown origin) assessed as substrate phosphorylation using coumarin and fluorescein-labeled peptide as substrate incubated for 1 hr by Z'-LYTE kinase assay
Method in brief: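 CLK2 Z'-LYTE coupled-enzyme kit format, 10-point titration from DMSO; enzyme, substrate and compound reacted 1 h at ambient temperature; after development solution, read at excitation 400 nm; activity from coumarin 445 nm/fluorescein 520 nm emission ratio.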

[20] = MRT in po dosed Beagle dog and measured upto 24 hrs by LC-MS/MS analysis; format: ADME, organism-based, Canis lupus familiaris; settings: in vivo
[21] = Toxicity in CD rat assessed clinical signs of toxicity at 50 to 100 mg/kg, po BID administered for 4 days; format: organism-based; settings: in vivo, 96 h, dose 50-100 mg/kg, time 4 day
Homo sapiens [22] = species on record: Homo sapiens; test: Selectivity of inhibition of human LRRK2 to human MINK1
[23] = In vivo inhibition of LRRK2 in CD rat assessed as reduction in serine 935 phosphorylated LRRK2 in striatum at 10 mg/kg, po and measured after 2 hrs by MSD immunoassay; format: functional; method in brief: as §1
[24] = In vivo inhibition of LRRK2 in CD rat assessed as reduction in serine 935 phosphorylated LRRK2 in striatum at 100 mg/kg, po and measured after 2 hrs by MSD immunoassay; format: functional; method in brief: as §1
Homo sapiens [25] = species on record: Homo sapiens; test: Selectivity of inhibition of human LRRK2 to human IRAK4
[26] = Inhibition of calcium channel (unknown origin); design: species or system Homo sapiens
[27] = target: Sodium channel protein type 5 subunit alpha (Homo sapiens, UniProt Q14524); test: Inhibition of human NaV1.5 expressed in HEK293 by PatchXpress automated patch clamp assay; format: cell-based
[28] = In vivo inhibition of LRRK2 in CD rat assessed as reduction in serine 935 phosphorylated LRRK2 in striatum at 30 mg/kg, po and measured after 2 hrs by MSD immunoassay; format: functional; method in brief: as §1
[29] = target: Voltage-gated inwardly rectifying potassium channel KCNH2 (Homo sapiens, UniProt Q12809); test: Inhibition of human ERG tail current in cells at -80 mV holding potential by PatchXpress automated patch clamp assay; format: toxicity
[30] = target: T2, Leucine-rich repeat serine/threonine-protein kinase 2; test: Inhibition of human LRRK2 G2019S mutant expressed in human SH-SY5Y cells assessed as inhibition of tetracycline induced LRRK2 phosphorylation at Ser935 residue incubated for 90 mins by MSD assay; format: cell-based
Method in brief: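 SH-SY5Y neuroblastoma cells carrying LRRK2 G2019S, grown in DMEM/F-12 with GlutaMax, 10% Tet-free FBS, nonessential amino acids and pen-strep at 37 °C, 5% CO2. Expression induced with Tet (2 µg/ml) 48-72 h before treatment. Compound exposure 90 min. Lysates captured on anti-LRRK2-coated MSD plates, probed for pSer935 or total LRRK2 with Sulfo-Tag read-out. IC50 from standard 4P fit of % inhibition.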

[31] = Plasma clearance in po dosed CD rat measured after 120 mins by LC-MS/MS analysis; format: ADME, organism-based
[32] = Oral bioavailability in CD rat measured after 120 mins by LC-MS/MS analysis; format: ADME, organism-based; settings: in vivo
[33] = Brain to plasma permeability coefficient, Kp in CD rat plasma assessed as unbound fraction at 3 to 100 mg/kg, po and measured after 2 hrs by LC/MS/MS analysis; format: ADME, organism-based; settings: in vivo, dose 3-100 mg/kg
[34] = Drug metabolism in rat hepatocytes assessed as (R)-2-(1-(4-amino-5-(trifluoromethyl)pyridin-2-yl)pyrrolidin-3-yl)propan-2-ol metabolite formation compound at 0.3 uM and measured after 120 mins by LC-MS/MS analysis; format: ADME, cell-based, Hepatocyte; settings: 2 h

T2 sequence (Q5S007 whole entry G2019S, the tested form may be a part): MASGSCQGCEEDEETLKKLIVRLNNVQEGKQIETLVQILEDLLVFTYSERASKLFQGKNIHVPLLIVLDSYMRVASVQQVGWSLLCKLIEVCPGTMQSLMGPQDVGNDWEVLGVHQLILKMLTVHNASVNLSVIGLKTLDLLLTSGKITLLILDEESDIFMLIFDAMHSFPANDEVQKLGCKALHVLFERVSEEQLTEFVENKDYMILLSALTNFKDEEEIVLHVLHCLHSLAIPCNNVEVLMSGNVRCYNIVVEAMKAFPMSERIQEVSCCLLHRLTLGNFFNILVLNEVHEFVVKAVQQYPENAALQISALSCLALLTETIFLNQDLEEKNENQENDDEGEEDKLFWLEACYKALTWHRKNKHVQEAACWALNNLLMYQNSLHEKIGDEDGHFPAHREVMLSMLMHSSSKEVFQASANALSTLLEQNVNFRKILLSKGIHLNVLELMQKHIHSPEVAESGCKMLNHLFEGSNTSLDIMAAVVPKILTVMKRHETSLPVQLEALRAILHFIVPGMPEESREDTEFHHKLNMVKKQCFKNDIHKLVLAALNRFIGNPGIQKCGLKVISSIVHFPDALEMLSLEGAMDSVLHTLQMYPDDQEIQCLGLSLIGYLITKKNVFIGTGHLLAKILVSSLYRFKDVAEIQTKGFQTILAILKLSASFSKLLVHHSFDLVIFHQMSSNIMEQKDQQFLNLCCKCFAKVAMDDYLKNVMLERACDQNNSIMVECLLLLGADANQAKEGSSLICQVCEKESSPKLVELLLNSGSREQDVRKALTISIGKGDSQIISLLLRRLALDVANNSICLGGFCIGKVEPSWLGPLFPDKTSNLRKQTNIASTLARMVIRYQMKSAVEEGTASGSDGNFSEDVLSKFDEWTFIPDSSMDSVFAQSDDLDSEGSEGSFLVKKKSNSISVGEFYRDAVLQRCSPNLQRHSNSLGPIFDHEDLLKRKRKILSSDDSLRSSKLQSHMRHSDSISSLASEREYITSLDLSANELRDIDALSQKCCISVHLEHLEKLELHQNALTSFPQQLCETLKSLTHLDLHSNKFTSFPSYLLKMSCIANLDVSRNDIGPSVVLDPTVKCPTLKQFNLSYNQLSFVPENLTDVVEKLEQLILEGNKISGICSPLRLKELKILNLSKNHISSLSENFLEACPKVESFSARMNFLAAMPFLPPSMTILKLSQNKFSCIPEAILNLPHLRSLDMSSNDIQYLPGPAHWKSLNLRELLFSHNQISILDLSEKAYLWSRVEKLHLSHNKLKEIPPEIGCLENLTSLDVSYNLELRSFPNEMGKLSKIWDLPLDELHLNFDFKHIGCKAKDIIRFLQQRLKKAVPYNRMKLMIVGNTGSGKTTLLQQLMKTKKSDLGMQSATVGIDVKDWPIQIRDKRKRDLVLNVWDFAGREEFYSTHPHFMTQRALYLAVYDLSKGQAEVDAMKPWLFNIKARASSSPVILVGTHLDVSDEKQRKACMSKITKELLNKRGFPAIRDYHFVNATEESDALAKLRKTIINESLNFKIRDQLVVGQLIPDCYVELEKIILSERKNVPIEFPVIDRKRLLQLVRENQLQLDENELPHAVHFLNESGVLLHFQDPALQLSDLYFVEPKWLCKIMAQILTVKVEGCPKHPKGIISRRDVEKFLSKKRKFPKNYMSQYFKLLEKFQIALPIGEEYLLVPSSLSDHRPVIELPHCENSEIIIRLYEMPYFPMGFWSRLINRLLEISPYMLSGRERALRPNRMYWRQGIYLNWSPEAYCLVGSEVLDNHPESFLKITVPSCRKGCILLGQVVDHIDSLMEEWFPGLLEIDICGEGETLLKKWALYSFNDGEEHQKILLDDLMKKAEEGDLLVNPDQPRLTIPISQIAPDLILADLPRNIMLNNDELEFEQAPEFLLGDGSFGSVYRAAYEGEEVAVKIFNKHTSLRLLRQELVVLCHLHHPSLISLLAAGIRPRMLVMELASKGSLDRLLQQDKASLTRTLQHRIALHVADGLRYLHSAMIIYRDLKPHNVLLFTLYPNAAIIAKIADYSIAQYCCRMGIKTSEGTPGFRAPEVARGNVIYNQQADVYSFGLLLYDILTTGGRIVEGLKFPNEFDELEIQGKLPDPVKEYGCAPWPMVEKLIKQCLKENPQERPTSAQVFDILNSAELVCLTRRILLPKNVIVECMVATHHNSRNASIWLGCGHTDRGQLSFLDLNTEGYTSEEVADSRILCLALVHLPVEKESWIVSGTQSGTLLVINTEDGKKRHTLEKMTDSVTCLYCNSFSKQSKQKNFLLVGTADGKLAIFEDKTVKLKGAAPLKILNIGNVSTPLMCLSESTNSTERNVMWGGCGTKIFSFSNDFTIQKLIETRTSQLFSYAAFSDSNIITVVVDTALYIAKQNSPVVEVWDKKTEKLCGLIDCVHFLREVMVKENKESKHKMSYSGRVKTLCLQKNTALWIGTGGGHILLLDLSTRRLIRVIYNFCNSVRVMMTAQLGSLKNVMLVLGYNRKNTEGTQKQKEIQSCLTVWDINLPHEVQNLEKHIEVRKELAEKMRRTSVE
Substance-P receptor (Homo sapiens), sequence (P25103 whole entry, the tested form may be a part): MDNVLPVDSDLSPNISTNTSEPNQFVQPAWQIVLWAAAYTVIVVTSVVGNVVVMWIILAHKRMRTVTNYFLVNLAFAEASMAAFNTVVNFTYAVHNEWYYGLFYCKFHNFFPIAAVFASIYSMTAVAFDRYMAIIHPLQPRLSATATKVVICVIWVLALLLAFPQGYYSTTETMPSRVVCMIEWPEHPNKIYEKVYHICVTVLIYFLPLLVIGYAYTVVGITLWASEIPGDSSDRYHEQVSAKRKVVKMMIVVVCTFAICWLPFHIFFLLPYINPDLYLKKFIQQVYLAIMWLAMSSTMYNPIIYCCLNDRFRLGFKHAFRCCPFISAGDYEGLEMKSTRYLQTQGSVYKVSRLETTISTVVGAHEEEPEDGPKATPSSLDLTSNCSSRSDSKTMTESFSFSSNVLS
Voltage-gated inwardly rectifying potassium channel KCNH2, sequence (Q12809 whole entry): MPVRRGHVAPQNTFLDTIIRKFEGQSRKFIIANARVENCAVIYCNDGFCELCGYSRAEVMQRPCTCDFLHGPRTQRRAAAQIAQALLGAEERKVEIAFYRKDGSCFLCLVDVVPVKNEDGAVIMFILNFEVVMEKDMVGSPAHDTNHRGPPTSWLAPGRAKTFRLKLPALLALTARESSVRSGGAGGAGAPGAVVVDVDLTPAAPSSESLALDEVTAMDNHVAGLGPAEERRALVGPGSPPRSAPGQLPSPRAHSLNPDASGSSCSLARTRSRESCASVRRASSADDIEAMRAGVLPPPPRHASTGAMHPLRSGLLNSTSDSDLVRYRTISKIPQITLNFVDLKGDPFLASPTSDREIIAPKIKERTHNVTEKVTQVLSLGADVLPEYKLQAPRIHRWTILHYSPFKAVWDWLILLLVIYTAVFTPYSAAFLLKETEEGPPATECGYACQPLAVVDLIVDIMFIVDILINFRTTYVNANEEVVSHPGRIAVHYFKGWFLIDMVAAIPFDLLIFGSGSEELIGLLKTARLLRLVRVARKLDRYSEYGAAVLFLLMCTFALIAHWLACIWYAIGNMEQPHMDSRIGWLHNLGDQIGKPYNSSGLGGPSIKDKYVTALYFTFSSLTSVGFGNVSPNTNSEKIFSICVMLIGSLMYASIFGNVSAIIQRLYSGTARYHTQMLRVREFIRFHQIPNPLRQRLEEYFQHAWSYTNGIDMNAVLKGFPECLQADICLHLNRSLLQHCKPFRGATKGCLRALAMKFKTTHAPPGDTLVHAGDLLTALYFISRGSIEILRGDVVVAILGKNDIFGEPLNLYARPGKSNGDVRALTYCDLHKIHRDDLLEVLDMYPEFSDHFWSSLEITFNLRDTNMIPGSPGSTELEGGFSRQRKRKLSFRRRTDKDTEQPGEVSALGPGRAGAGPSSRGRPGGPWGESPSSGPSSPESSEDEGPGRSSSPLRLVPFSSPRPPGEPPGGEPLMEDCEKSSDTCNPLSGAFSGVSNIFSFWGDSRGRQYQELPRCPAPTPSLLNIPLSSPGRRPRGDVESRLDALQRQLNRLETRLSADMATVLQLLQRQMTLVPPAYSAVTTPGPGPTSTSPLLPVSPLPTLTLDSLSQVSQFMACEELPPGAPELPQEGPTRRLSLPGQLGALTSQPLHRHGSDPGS
Adenosine receptor A2a (Homo sapiens), sequence (P29274 whole entry): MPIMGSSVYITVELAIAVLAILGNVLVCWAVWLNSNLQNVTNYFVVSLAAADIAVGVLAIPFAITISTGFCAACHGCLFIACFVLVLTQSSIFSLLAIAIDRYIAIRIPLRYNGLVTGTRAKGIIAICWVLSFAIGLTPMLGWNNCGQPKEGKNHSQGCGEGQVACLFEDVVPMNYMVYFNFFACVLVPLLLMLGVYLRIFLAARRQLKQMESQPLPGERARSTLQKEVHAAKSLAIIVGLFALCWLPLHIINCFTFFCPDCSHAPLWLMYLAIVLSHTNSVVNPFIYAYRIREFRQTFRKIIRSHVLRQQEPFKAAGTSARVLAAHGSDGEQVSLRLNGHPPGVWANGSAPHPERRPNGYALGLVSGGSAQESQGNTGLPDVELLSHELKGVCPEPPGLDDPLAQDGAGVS
Dual specificity protein kinase CLK2, sequence (P49760 whole entry): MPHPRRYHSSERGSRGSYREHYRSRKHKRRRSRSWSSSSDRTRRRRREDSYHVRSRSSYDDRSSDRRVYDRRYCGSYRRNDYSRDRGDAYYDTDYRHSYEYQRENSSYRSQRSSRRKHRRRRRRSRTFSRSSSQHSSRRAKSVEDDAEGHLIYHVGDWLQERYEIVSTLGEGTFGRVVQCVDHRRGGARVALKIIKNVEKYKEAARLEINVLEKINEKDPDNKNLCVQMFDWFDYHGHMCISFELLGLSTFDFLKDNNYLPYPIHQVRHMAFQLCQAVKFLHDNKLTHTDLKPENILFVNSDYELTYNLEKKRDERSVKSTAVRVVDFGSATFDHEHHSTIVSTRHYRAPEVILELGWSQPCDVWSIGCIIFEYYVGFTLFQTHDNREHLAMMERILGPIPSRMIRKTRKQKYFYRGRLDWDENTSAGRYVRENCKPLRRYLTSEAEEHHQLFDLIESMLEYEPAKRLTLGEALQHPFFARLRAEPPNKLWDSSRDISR

For `Cn1cc(-c2cccc(C(=O)Nc3cc(N4CC[C@@H](C(C)(C)O)C4)ncc3C(F)(F)F)n2)cn1`, the inhibition in vivo at 3 mg/kg [1] was 2%, the inhibition [2] was greater than 50% and the Activity [3] was “Non-Toxic”. The Drug metabolism [4] was “Metabolite_Detected”, the bioavailability [5] was 43% and the Activity [6] was “Non-Toxic”. The inhibition [7] was greater than 50%, the Selectivity ratio (Homo sapiens [8]) was greater than 100 and the Ratio IC50 (Homo sapiens [9]) was 63. It also gave a CL/F [10] of 15 mL/min/kg, an MRT [11] of 5.2 h and a CL [12] of 5722 mL/min/kg. For the same compound, the Activity [13] was “Non-Toxic”, the inhibition (Cavia porcellus) was greater than 50% and the Activity [14] was “Non-Toxic”. For the same compound, the CL [15] was 14531 mL/min/kg, the inhibition [16] was greater than 50% and the IC50 [17] was 0.001 µM. The Papp at 3 h, 0.1 µM [18] was 35 ×10⁻⁶ cm/s, the IC50 [19] was 0.063 µM and the MRT [20] was 3.6 h. For the same compound, the Activity [21] was “Non-Toxic”, the Selectivity ratio (Homo sapiens [22]) was greater than 100 and the inhibition in vivo at 10 mg/kg [23] was 13%. For the same compound, the inhibition in vivo at 100 mg/kg [24] was 56%, the Selectivity ratio (Homo sapiens [25]) was greater than 100 and the IC50 [26] was 21.8 µM. It also gave an IC50 [27] of 29.9 µM, an inhibition in vivo at 30 mg/kg [28] of 35% and an IC50 [29] of 7.6 µM. For the same compound, the IC50 [30] was 0.0025 µM, the CL/F [31] was 10 mL/min/kg and the bioavailability [32] was 16%. For the same compound, the Kp [33] was 0.6 and the Drug metabolism [34] was “Metabolite_Detected”.
